According to ChEMBL document CHEMBL4715736, “Identification of anticancer agents based on the thieno[2,3-b]pyridine and 1H-pyrazole molecular scaffolds” (2016):

Each compound was assayed on BT-549 (assay: Growth inhibition of human BT-549 cells assessed as cell growth at 10 uM incubated for 48 hrs by sulforhodamine B assay relative to control). Conditions: read-out: Activity.
Type: functional
Method in brief: (§1)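 NCI Developmental Therapeutics Program NCI60 human tumour cell line panel, one-dose primary screen with every compound at 10 µM. Growth is expressed as % of untreated control cells (100%).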

Compound | growth at 10 µM [%]
Cc1cc(C)c(NC(=O)c2sc3nc4c(cc3c2N)CN(Cc2ccccc2)CC4)c(C)c1 | 30

Each compound was assayed on HCT-15 (assay: Growth inhibition of human HCT-15 cells incubated for 48 hrs by sulforhodamine B assay). Conditions: not given.
Type: functional
Method in brief: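 NCI60 panel at the NCI Developmental Therapeutics Program. Only compounds active in the 10 µM screen went to dose-response testing. GI50, the concentration giving 50% of maximal inhibition of proliferation, and TGI, the concentration giving total growth inhibition, were derived from the dose-response curves.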

Compound | GI50 [µM] | LC50 [µM] | TGI [µM]
Cc1cc(C)c(NC(=O)c2sc3nc4c(cc3c2N)CN(Cc2ccccc2)CC4)c(C)c1 | 2.12 | > 100 | > 100

The compounds below were run on NCI-H23 (assay: Growth inhibition of human NCI-H23 cells assessed as cell growth at 10 uM incubated for 48 hrs by sulforhodamine B assay relative to control). Conditions: read-out: Activity.
Type: functional
Method in brief: (§2)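 Submitted to the NCI Developmental Therapeutics Program for the NCI60 human tumour cell line panel. First screen at a single 10 µM concentration. Read-out is growth relative to untreated control cells set at 100%.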

Compound | growth at 10 µM [%]
Cc1cc(C)c(NC(=O)c2sc3nc4c(cc3c2N)CN(Cc2ccccc2)CC4)c(C)c1 | 27

These compounds were tested on NCI-H522 (assay: Growth inhibition of human NCI-H522 cells assessed as cell growth at 10 uM incubated for 48 hrs by sulforhodamine B assay relative to control). Conditions: read-out: Activity.
Type: functional
Method in brief: as §2

Compound | growth at 10 µM [%]
Cc1cc(C)c(NC(=O)c2sc3nc4c(cc3c2N)CN(Cc2ccccc2)CC4)c(C)c1 | -13

What follows are compounds tested on K562 (assay: Growth inhibition of human K562 cells assessed as cell growth at 10 uM incubated for 48 hrs by sulforhodamine B assay relative to control). Conditions: read-out: Activity.
Type: functional
Method in brief: as §2

Compound | growth at 10 µM [%]
Cc1cc(C)c(NC(=O)c2sc3nc4c(cc3c2N)CN(Cc2ccccc2)CC4)c(C)c1 | 13

Each compound was assayed on SF-539 (assay: Growth inhibition of human SF-539 cells incubated for 48 hrs by sulforhodamine B assay). Conditions: not given.
Type: functional
Method in brief: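 NCI DTP 60-line human tumour panel. Dose-response curves were run only for ligands active in the initial 10 µM screen. GI50 (concentration giving 50% of maximal inhibition of proliferation) and TGI (concentration giving total growth inhibition) were derived from these curves.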

Compound | GI50 [µM] | TGI [µM]
Cc1cc(C)c(NC(=O)c2sc3nc4c(cc3c2N)CN(Cc2ccccc2)CC4)c(C)c1 | 2.44 | 7.79

Same assay, conditions: read-out: LC50 (the source's name)

Compound | CC50 [µM]
Cc1cc(C)c(NC(=O)c2sc3nc4c(cc3c2N)CN(Cc2ccccc2)CC4)c(C)c1 | > 100

The compounds below were run on MOLT-4 (assay: Growth inhibition of human MOLT-4 cells assessed as cell growth at 0.01 uM incubated for 48 hrs by sulforhodamine B assay relative to control). Conditions: read-out: Activity.
Type: functional

Compound | growth at 0.01 µM [%]
Cc1cc(C)c(NC(=O)c2sc3nc4c(cc3c2N)CN(Cc2ccccc2)CC4)c(C)c1 | 99

What follows are compounds tested on ACHN (assay: Growth inhibition of human ACHN cells assessed as cell growth at 10 uM incubated for 48 hrs by sulforhodamine B assay relative to control). Conditions: read-out: Activity.
Type: functional
Method in brief: as §1

Compound | growth at 10 µM [%]
Cc1cc(C)c(NC(=O)c2sc3nc4c(cc3c2N)CN(Cc2ccccc2)CC4)c(C)c1 | 40

These compounds were tested on DU-145 (assay: Growth inhibition of human DU-145 cells assessed as cell growth at 10 uM incubated for 48 hrs by sulforhodamine B assay relative to control). Conditions: read-out: Activity.
Type: functional
Method in brief: (§3)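 NCI Developmental Therapeutics Program NCI60 panel. Compounds that were active in the 10 µM one-dose screen went on to dose–response testing. Growth at each concentration is expressed relative to untreated control (100%). GI50 (concentration giving 50% of maximal inhibition of proliferation) and TGI (concentration giving total growth inhibition) were derived from the curves.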

Compound | growth at 10 µM [%]
Cc1cc(C)c(NC(=O)c2sc3nc4c(cc3c2N)CN(Cc2ccccc2)CC4)c(C)c1 | -12

What follows are compounds tested on SF-268 (assay: Growth inhibition of human SF-268 cells assessed as cell growth at 10 uM incubated for 48 hrs by sulforhodamine B assay relative to control). Conditions: read-out: Activity.
Type: functional
Method in brief: (§4)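 Run by the NCI Developmental Therapeutics Program as part of its 60-line human tumour panel. Each compound tested at a single 10 µM dose. Growth expressed as % relative to untreated control cells (100%).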

Compound | growth at 10 µM [%]
Cc1cc(C)c(NC(=O)c2sc3nc4c(cc3c2N)CN(Cc2ccccc2)CC4)c(C)c1 | 42

Each compound was assayed on OVCAR-8 (assay: Growth inhibition of human OVCAR-8 cells assessed as cell growth at 10 uM incubated for 48 hrs by sulforhodamine B assay relative to control). Conditions: read-out: Activity.
Type: functional
Method in brief: as §4

Compound | growth at 10 µM [%]
Cc1cc(C)c(NC(=O)c2sc3nc4c(cc3c2N)CN(Cc2ccccc2)CC4)c(C)c1 | 30

The compounds below were run on CAKI-1 (assay: Growth inhibition of human CAKI-1 cells assessed as cell growth at 100 uM incubated for 48 hrs by sulforhodamine B assay relative to control). Conditions: read-out: Activity.
Type: functional
Method in brief: as §3

Compound | growth at 100 µM [%]
Cc1cc(C)c(NC(=O)c2sc3nc4c(cc3c2N)CN(Cc2ccccc2)CC4)c(C)c1 | 4

The compounds below were run on TK-10 (assay: Growth inhibition of human TK-10 cells assessed as cell growth at 10 uM incubated for 48 hrs by sulforhodamine B assay relative to control). Conditions: read-out: Activity.
Type: functional
Method in brief: as §4

Compound | growth at 10 µM [%]
Cc1cc(C)c(NC(=O)c2sc3nc4c(cc3c2N)CN(Cc2ccccc2)CC4)c(C)c1 | 31

Each compound was assayed on LOX IMVI (assay: Growth inhibition of human LOX IMVI cells assessed as cell growth at 0.1 uM incubated for 48 hrs by sulforhodamine B assay relative to control). Conditions: read-out: Activity.
Type: functional

Compound | growth at 0.1 µM [%]
Cc1cc(C)c(NC(=O)c2sc3nc4c(cc3c2N)CN(Cc2ccccc2)CC4)c(C)c1 | 105
